Laboratory results published in ChEMBL document CHEMBL4680077, “Differentiation of skeletal osteogenic progenitor cells to osteoblasts with 3,4-diarylbenzopyran based amide derivatives: Novel osteogenic agents” (Eur J Med Chem, 2016).
Calls of active or inactive are those of the source. No cut-off for these calls is given here.

Experiments:
Calvarial osteoblast [1] = test: Induction of osteoblast differentiation in mouse calvarial osteoblast assessed as increase in RUNX-2 mRNA expression at 1 pM incubated for 24 hrs by qPCR analysis; assay type: functional, cell-based
Outline: (§1)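 Calvarial osteoblasts were treated at 1 pM for 24 and 48 h. Total RNA was extracted with TRIzol, and cDNA was made from 2 µg RNA. qPCR ran 40 cycles for BMP-2, RUNX-2, OCN and collagen type 1, with normalization to GAPDH. Mean ± SEM of three independent experiments.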

Mus musculus = test: In vivo osteogenic activity in ovariectomized BALB/c mouse assessed as decrease in trabecular spacing at 1 to 10 mg/kg, po via gavage administered for 1 month by microCT imaging analysis; assay type: functional, organism-based; conditions: dose 1-10 mg/kg, time 1.0 months
Outline: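 Ovariectomized female balb/c mice, 8 weeks old, 10 per group, received 1.0 or 10.0 mg kg-1 once daily by oral gavage (gum acacia vehicle) for 4 weeks, alongside sham and Ovx vehicle groups. Femurs were scanned by microCT. BV/TV, Tb.N and Tb.Sp were derived by the mean intercept length method. Mean ± SE.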

[2] = Acute toxicity in Swiss albino mouse assessed as relative ovary weight at 50 mg/kg, po measured after 7 days (reference value: 0.07 +/- 0.02 %); assay type: organism-based; conditions: in vivo, 168 h, time 7 day
[3] = Acute toxicity in Swiss albino mouse assessed as relative uterus weight at 5 mg/kg, po measured after 7 days (reference value: 1.63 +/- 0.71 %); assay type: organism-based; conditions: in vivo, 168 h, time 7 day
Calvarial osteoblast [4] = test: Induction of osteoblast differentiation in mouse calvarial osteoblast assessed as increase in BMP-2 mRNA expression at 1 pM incubated for 48 hrs by qPCR analysis; assay type: functional, cell-based; outline: as §1
[5] = Acute toxicity in Swiss albino mouse assessed as relative liver weight at 5 mg/kg, po measured after 7 days (reference value: 6.81 +/- 2.14 %); assay type: organism-based; conditions: in vivo, 168 h, time 7 day
[6] = Acute toxicity in Swiss albino mouse assessed as eosinophil count at 1000 mg/kg, po measured after 7 days (reference value: 6.34 +/- 1.04 %); assay type: organism-based; conditions: in vivo, 168 h, time 7 day
[7] = Acute toxicity in Swiss albino mouse assessed as SGOT level at 5 mg/kg, po measured after 7 days (reference value: 31.99 +/- 3.37 U/L); assay type: organism-based; conditions: in vivo, 168 h, time 7 day
[8] = Acute toxicity in Swiss albino mouse assessed as mortality at 5 to 1000 mg/kg, po measured after 7 days; assay type: organism-based; conditions: in vivo, 168 h, dose 5-1000 mg/kg, time 7 day
Outline: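 Acute oral toxicity per OECD guidelines 420, 423 and 425. Swiss albino mice received a single oral dose at 5, 50, 300 or 1000 mg kg1 body weight, with vehicle controls. Animals were watched for morbidity, mortality and observational changes over 7 days. Tail-vein blood was then taken for hematology and serum biochemistry. Organs were inspected at sacrifice. n = 6 per group.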

[9] = Acute toxicity in Swiss albino mouse assessed as relative liver weight at 1000 mg/kg, po measured after 7 days (reference value: 6.81 +/- 2.14 %); assay type: organism-based; conditions: in vivo, 168 h, time 7 day
[10] = Volume of distribution in Sprague-Dawley rat at 1 mg/kg, po measured upto 24 hrs by LC-MS/MS analysis; assay type: ADME, organism-based; conditions: in vivo
Outline: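 Female Sprague-Dawley rats (n = 4), fasted overnight 12–14 h, dosed orally at 1 mg kg-1 as a 0.25% CMC suspension and fed 3 h post-dose. Retro-orbital blood was taken from 0.25 to 24 h. Plasma was hexane-extracted and assayed by LC-MS/MS. Cmax and Tmax were read from the data; other parameters came from non-compartmental analysis. Mean ± S.D.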

[11] = Acute toxicity in Swiss albino mouse assessed as absolute heart weight at 50 mg/kg, po measured after 7 days (reference value: 0.12 g); assay type: organism-based; conditions: in vivo, 168 h, time 7 day
[12] = Acute toxicity in Swiss albino mouse assessed as absolute liver weight at 1000 mg/kg, po measured after 7 days (reference value: 1.11 +/- 0.04 g); assay type: organism-based; conditions: in vivo, 168 h, time 7 day
[13] = Acute toxicity in Swiss albino mouse assessed as relative liver weight at 300 mg/kg, po measured after 7 days (reference value: 6.81 +/- 2.14 %); assay type: organism-based; conditions: in vivo, 168 h, time 7 day
[14] = Acute toxicity in Swiss albino mouse assessed as SGPT level at 50 mg/kg, po measured after 7 days (reference value: 14.04 +/- 1.45 U/L); assay type: organism-based; conditions: in vivo, 168 h, time 7 day
[15] = Acute toxicity in Swiss albino mouse assessed as haemoglobin level at 50 mg/kg, po measured after 7 days (reference value: 10.86 +/- 0.87 g/dL); assay type: organism-based; conditions: in vivo, 168 h, time 7 day
[16] = Acute toxicity in Swiss albino mouse assessed as tissue protein level at 50 mg/kg, po measured after 7 days (reference value: 0.029 +/- 0.004 mg/ml); assay type: organism-based; conditions: in vivo, 168 h, time 7 day
[17] = Volume of distribution in Sprague-Dawley rat at 1 mg/kg, iv measured upto 24 hrs by LC-MS/MS analysis; assay type: ADME, organism-based; conditions: in vivo
[18] = Acute toxicity in Swiss albino mouse assessed as relative spleen weight at 1000 mg/kg, po measured after 7 days (reference value: 0.73 +/- 0.14 %); assay type: organism-based; conditions: in vivo, 168 h, time 7 day
[19] = Acute toxicity in Swiss albino mouse assessed as eosinophil count at 5 mg/kg, po measured after 7 days (reference value: 6.34 +/- 1.04 %); assay type: organism-based; conditions: in vivo, 168 h, time 7 day
[20] = Acute toxicity in Swiss albino mouse assessed as triglycerides level at 1000 mg/kg, po measured after 7 days (reference value: 58.51 +/- 10.82 mg/dL); assay type: organism-based; conditions: in vivo, 168 h, time 7 day
[21] = Acute toxicity in Swiss albino mouse assessed as tissue protein level at 1000 mg/kg, po measured after 7 days (reference value: 0.029 +/- 0.004 mg/ml); assay type: organism-based; conditions: in vivo, 168 h, time 7 day
[22] = Acute toxicity in Swiss albino mouse assessed as triglycerides level at 50 mg/kg, po measured after 7 days (reference value: 58.51 +/- 10.82 mg/dL); assay type: organism-based; conditions: in vivo, 168 h, time 7 day

With `CCCCN(C)C(=O)CCCCOc1ccc([C@H]2c3ccc(OC)cc3OC(C)(C)[C@@H]2c2ccccc2)cc1` the Activity (Calvarial osteoblast [1]) was “Active”, the Activity (Mus musculus) was “Active” and the Activity [2] was 0.33%. The Activity [3] was 1.77%, the Activity (Calvarial osteoblast [4]) was “Active” and the Activity [5] was 4.84%. The Activity [6] was 5.35%, the Activity [7] was 33.05 U/L and the Activity [8] was “Non-Toxic”. It also gave an Activity [9] of 5.28%, a Vd [10] of 5.822 L/kg and an Activity [11] of 0.12 g. The Activity [12] was 1.07 g, the Activity [13] was 4.84% and the Activity [14] was 17.18 U/L. For the same compound, the Activity [15] was 13.14 g/dL, the Activity [16] was 0.036 mg/mL and the Vd [17] was 5.61 L/kg. The Activity [18] was 0.5%, the Activity [19] was 8.35% and the Activity [20] was 92.31 mg/dL. The Activity [21] was 0.032 mg/mL and the Activity [22] was 83.78 mg/dL.
